The full list was thinned out, with hits kept by preference.
B2AR ag – activates human beta-2 adrenergic receptor causing internalization; response, % (no concentration beside the values); 340,000 tested, 0.43% active; Am2.2-beta2AR cells, FAP receptor internalization, flow cytometry; AID 504454;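 active means response above a set limit, near 3 SD of response in nonfluorescent compounds, cut at about 42% in these data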
UPR XBP1 act – activators of adaptive arm of unfolded protein response (XBP1); 330,000 tested, 0.33% active; CHO-XBP1 luciferase reporter, IRE1-XBP1 UPR activation, luminescence; percent of tunicamycin response, DMSO as zero; activation, % at 20 µM;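 active means versus positive control, 20 µM dose yields 30% or more activation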
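Test system: CHO-XBP1 luciferase reporter cells | Buffer or medium: Serum-containing F12 medium, 10% FBS | Schedule: 6 h compound exposure at 37 °C, 5% CO2 | Detection: Steady-Glo luciferase glow luminescence, 10 min after reagent addition | Read-out basis: Activation, % of tunicamycin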
CHOP inh – CHOP inhibition in unfolded protein response; inhibition, % at 10 µM; 220,000 tested, 3.8% active; CHO-K1 CHOP-promoter luciferase, tunicamycin-induced, 15-18 h;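 active means compounds that reduced the stress-induced luciferase reporter signal by more than about 70% of percent inhibition, limit read from the data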
CHOP UPR activ – apoptotic UPR (CHOP) activation; activation, % at 10 µM; 330,000 tested, 0.34% active; CHO-CHOP luciferase reporter, luminescence; percent of tunicamycin response over DMSO baseline;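 active means at 10 µM dose, activation of 40% or more, normalized to positive control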
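assay system = CHO CHOP reporter cells | amount = 500 CHO-CHOP cells per well | buffer or medium = F12 with 10% FBS | incubation = 16-18 h cell attachment, then 6 h compound exposure, 37 °C | detection = luminescence read with Steady-Glo | read-out = percent activation relative to tunicamycin control | controls = tunicamycin high control, DMSO low control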
VLA-4 inh – inhibition in a human VLA-4 binding assay; VLA-4 expressing cells, ligand binding flow cytometry; inhibition, % (about 7 µM as worked out from the volumes in the protocol); 330,000 tested, 0.2% active; in the data active means inhibition above about 50%
Target sequence (P13612 whole entry, looked up): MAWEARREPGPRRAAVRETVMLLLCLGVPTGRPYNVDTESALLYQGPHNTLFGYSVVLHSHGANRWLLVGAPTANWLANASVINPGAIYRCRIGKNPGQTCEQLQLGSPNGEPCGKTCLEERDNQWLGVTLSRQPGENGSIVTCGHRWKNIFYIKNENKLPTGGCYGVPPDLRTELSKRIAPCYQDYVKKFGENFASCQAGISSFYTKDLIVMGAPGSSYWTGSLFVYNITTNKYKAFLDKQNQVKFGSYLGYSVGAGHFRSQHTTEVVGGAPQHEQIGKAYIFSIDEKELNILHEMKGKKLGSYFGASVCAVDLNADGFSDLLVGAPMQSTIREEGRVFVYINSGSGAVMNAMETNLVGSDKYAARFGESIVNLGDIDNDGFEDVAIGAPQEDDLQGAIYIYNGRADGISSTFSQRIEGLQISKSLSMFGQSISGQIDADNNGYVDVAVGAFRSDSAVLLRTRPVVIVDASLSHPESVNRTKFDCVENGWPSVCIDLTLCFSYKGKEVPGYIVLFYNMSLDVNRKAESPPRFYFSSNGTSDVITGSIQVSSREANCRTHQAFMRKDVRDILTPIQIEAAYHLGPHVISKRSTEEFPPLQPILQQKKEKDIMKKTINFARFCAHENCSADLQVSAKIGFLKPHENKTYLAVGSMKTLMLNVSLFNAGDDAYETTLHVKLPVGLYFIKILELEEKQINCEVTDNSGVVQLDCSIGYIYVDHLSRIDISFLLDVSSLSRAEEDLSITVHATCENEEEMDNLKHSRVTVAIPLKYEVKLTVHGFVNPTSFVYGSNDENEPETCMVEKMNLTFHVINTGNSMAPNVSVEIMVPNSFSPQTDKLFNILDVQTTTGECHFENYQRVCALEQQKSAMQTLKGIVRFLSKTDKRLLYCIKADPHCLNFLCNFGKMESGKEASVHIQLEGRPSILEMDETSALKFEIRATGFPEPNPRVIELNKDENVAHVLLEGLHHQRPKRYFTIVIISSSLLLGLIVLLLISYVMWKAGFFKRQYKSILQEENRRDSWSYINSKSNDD
CHOP inh conf – confirmation of CHOP induction inhibitors; CHO-CHOP promoter luciferase reporter, tunicamycin-induced, luminescence; shares compounds with CHOP inh; inhibition, % at 10 µM; 2,100 tested, 45% active;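 active means mean of three repeat readings of reporter signal inhibition above a set limit, cut at about 70% in these data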
Of the large screens only hits and unclear results are named; the others gave an inactive call (follow-up assays come after a bar, where shown).

Cn1cnnc1SC(C(=O)Nc1ccc(F)cc1)c1ccccc1 (stereo not drawn)	none
CCOC(=O)Cc1csc(NC(=O)NC2(C(F)(F)F)Oc3cc(Cl)c(Cl)cc3O2)n1	CHOP inh 102 | CHOP inh conf 110
Cc1cccc(NS(=O)(=O)c2ccc(C3CCCCC3)cc2)c1	CHOP inh 107 | CHOP inh conf 132
Cc1cc(C(=O)OCC(=O)N2CC(=O)Nc3ccccc32)no1	none
CCN(C(=O)c1ccncc1)c1c(N)n(Cc2ccccc2)c(=O)[nH]c1=O	none (no result: CHOP inh, VLA-4 inh)
Cc1cccc2cc3c(N)c(C#N)sc3nc12	CHOP inh 99 | CHOP inh conf 70
COC(=O)c1cn[nH]c1NC(=S)Nc1ccc(C)cc1Cl	none
Cc1cc(C)c(S(=O)(=O)ON2C(=O)c3ccccc3C2=O)cc1C	CHOP inh 108 | CHOP inh conf 87
CC1(C)CC(C(CCN(Cc2ccccc2)C(=O)c2ccco2)c2ccc(F)cc2)CCO1 (stereo not drawn)	CHOP inh 101 (no result: UPR XBP1 act, CHOP UPR activ) | CHOP inh conf 79
NC(=O)c1ccc(C(F)(F)F)n(Cc2c(Cl)cccc2Cl)c1=O	CHOP inh 102 | CHOP inh conf 112
COc1ccc(NC(=O)c2cc3cc(OC)ccc3oc2=O)cc1	none (no result: CHOP inh)
COc1ccc2c(c1)[nH]c(=O)c1sc3ccccc3c12	CHOP inh 108 | CHOP inh conf inactive
CCC(C)c1ccc(NC(=S)NCc2ccccc2OC)cc1 (stereo not drawn)	CHOP inh 97 (no result: UPR XBP1 act, CHOP UPR activ, VLA-4 inh) | CHOP inh conf inactive
O=C1N/C(=N/O)S/C1=C/c1cccc([N+](=O)[O-])c1	none
Nc1ncnc(Sc2ncccn2)c1[N+](=O)[O-]	CHOP inh 104.5 (no result: UPR XBP1 act, CHOP UPR activ, VLA-4 inh) | CHOP inh conf inactive
Cc1ccc(CNC(=O)CS(=O)Cc2nc(-c3ccccc3F)oc2C)cc1 (stereo not drawn)	none (no result: CHOP inh)
COc1ccc(Oc2c(-c3ccc(O)cc3O)n[nH]c2C)cc1	none
O=C(COc1ccc(Cl)cc1Cl)Nc1ccccn1	CHOP inh 100 | CHOP inh conf 92
Cc1ccc(NC(=O)O/N=C/c2c(C)nn(C(C)(C)C)c2C)cc1Cl	CHOP inh 99 | CHOP inh conf 120
CCn1c(=O)c(C(=O)NCc2ccccc2)c(O)c2ccccc21	none (no result: CHOP inh)
CCN(C(=O)COC(=O)c1nc(Cl)ccc1Cl)c1c(N)n(Cc2ccccc2)c(=O)[nH]c1=O	none (no result: UPR XBP1 act, CHOP inh, CHOP UPR activ, VLA-4 inh)
O=c1nc(SCc2c(F)cccc2Cl)nc(-c2ccc(Cl)cc2)[nH]1	CHOP inh 101 | CHOP inh conf inactive
CCc1ccc(-c2nc(CSCC(=O)NCc3ccco3)c(C)o2)cc1	CHOP inh 102 (no result: UPR XBP1 act, CHOP UPR activ, VLA-4 inh) | CHOP inh conf 135
Cc1cc(C)c(C)c(S(=O)(=O)Nc2ccc3cn[nH]c3c2)c1C	none (no result: CHOP inh)
CCOC(=O)c1c(NC(=S)N2CCN(C)CC2)sc2c1CCN(C(=O)OCC)C2	none
CCn1c(C)cc(/C=C2/NC(=O)N(CC(=O)Nc3cccc(C)c3)C2=O)c1C	none (no result: UPR XBP1 act, CHOP UPR activ)
CC1=NN(c2ccccc2)C(=O)/C1=C/c1c(C)[nH]n(-c2ccc(C)cc2)c1=O	none (no result: B2AR ag, CHOP inh)
O=C(CSc1nnc(SCc2cccc3ccccc23)s1)N/N=C/c1c[nH]c2ccccc12	CHOP inh 105 | CHOP inh conf inactive
Cc1ccc(S(=O)(=O)NNC(=O)Nc2cccc(C)c2C)c(C)c1	none (no result: CHOP inh)
CC(C)(C)C1CCC(C(=O)OCC(=O)c2ccc[nH]2)CC1 (stereo not drawn)	CHOP inh 101 | CHOP inh conf 100
Cc1c(C(=O)OCC(=O)N2CC(=O)Nc3ccccc32)oc2ccc(Br)cc12	CHOP inh 104.1 | CHOP inh conf inactive
COCCN(Cc1nc(-c2ccc(-c3ccccc3)cc2)oc1C)C(C)C	none (no result: CHOP inh)
COc1ccc(CCNCC2C(Oc3ccc(Cl)cc3)C(=O)N2c2ccccc2C)cc1OC (stereo not drawn)	none
O=C(NCCN1CCOCC1)c1cc(-c2ccccc2Cl)nc2ccccc12	none (no result: CHOP inh)
COc1cc2c(cc1/C=C1/NC(=O)N(CC(=O)Nc3ccccc3)C1=O)OCO2	CHOP inh 102.2 | CHOP inh conf inactive
OC(c1cccc(OCc2ccccc2)c1)c1nnc(-c2ccccc2)o1 (stereo not drawn)	CHOP inh 111.0 | CHOP inh conf 106.0
O=C(Nc1ccc(Cl)cc1)N1CCC(c2nc(-c3ccc(F)cc3)no2)CC1	CHOP inh 104 | CHOP inh conf inactive
Cc1n[nH]c(C)c1S(=O)(=O)N(CC(=O)N1CCc2ccccc21)c1ccc(C(C)C)cc1	CHOP inh 96 | CHOP inh conf inactive
CN(C)c1ccc(/C=C2\C(=N)N3C(=NC2=O)Sc2cc(S(C)(=O)=O)ccc23)cc1	UPR XBP1 act 136, CHOP inh 104 (no result: B2AR ag) | CHOP inh conf inactive
Cc1ccc(C(=O)/C=C/Nc2cccc(O)c2)cc1	none
CCOC(=O)c1ccc(Nc2ccc(-c3ccc(OC)c(OC)c3)nn2)cc1	CHOP inh 102 | CHOP inh conf inactive
CN(CCN(C)C(C)(C)C)C(=O)C(c1ccccc1)c1ccccc1	none
Cc1ccc2nc(-c3ccc(SCC(=O)Nc4nnc(C)s4)nc3)[nH]c2c1	CHOP inh 105 | CHOP inh conf inactive
O=C(Cn1ncc2c1-c1ccccc1OC2)N1CCc2ccccc21	none
COc1ccc(C2/C=C\CN(C(=O)Nc3ccccc3)CC(=O)N2Cc2ccc(F)cc2)cc1 (stereo not drawn)	none (no result: VLA-4 inh)
Cc1ccccc1OCC(O)CN1CCN(CCN2C(=O)c3cccc4cccc(c34)C2=O)CC1 (stereo not drawn)	none
CCc1ccc(OCC(=O)NNC(=O)CSc2ncnc3sc(C)c(C)c23)cc1	CHOP inh 101 (no result: VLA-4 inh) | CHOP inh conf inactive
Cc1ccc(O)c(-c2cc(-c3cccc(Br)c3)n[nH]2)c1	CHOP inh 97 | CHOP inh conf inactive
CC1CCCC(CC(N)=O)CC1 (stereo not drawn)	none (no result: UPR XBP1 act, CHOP inh, CHOP UPR activ, VLA-4 inh)
Oc1ccc(Cl)cc1-c1cc(-c2ccccc2)n[nH]1	CHOP inh 105 | CHOP inh conf 82
CCCc1ccc(O)c(N=Cc2cc(Br)cc(OCC)c2O)c1	CHOP inh 97 | CHOP inh conf 110
CCc1ccc(C(=O)/C=C/Nc2ccc(S(=O)(=O)Nc3cnc4ccccc4n3)cc2)cc1	CHOP inh 101 | CHOP inh conf inactive

Bioassay records: PubChem, several laboratories
